Experimental findings from ChEMBL document CHEMBL1777774, “A novel, broad-spectrum antitumor compound containing the 1-hydroxycyclohexa-2,5-dien-4-one group: the disclosure of a new antitumor pharmacophore in protoapigenone 1” (Bioorg Med Chem Lett, 2011) are described below.

One data set concerns MCF7. In words: Antitumor activity against human MCF7 cells assessed as cell proliferation after 24 hrs by MTT assay. The class given is functional, cell-based. The settings on record: MCF7, 24 h. The method, boiled down: (§1)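 Cells seeded at 2000 per well in 96-well plates and allowed to adhere. Compounds in DMSO, diluted in culture medium, added at 0.1–100 μM (eight wells per concentration) for 24 h. DMSO vehicle control. MTT 0.5 mg/mL (in PBS) for 4 h, then medium removed and DMSO added, absorbance read at 570 nm. IC50 from concentration vs percent absorbance plot. Mean ± SD, n = 4.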

The next data set deals with MDA-MB-231. In words: Antitumor activity against human MDA-MB-231 cells assessed as cell proliferation after 24 hrs by MTT assay. The settings on record: MDA-MB-231, 24 h. The class given is functional, cell-based. The procedure, abridged: as §1
The subject of a further data set is SK-OV-3. In words: Antitumor activity against human SKOV3 cells assessed as cell proliferation after 24 hrs by MTT assay. The class given is functional, cell-based. The settings on record: SK-OV-3, 24 h. The procedure, abridged: as §1
Another data set deals with PC-3. Description: Antitumor activity against human PC3 cells assessed as cell proliferation after 24 hrs by MTT assay. Type of data set: functional, cell-based. The settings on record: PC-3, 24 h. The procedure, abridged:
as §1

The test system of another data set is HepG2. Description: Antitumor activity against human HepG2 cells assessed as cell proliferation after 24 hrs by MTT assay. The class given is functional, cell-based. The settings on record: HepG2, 24 h. The method, boiled down:
as §1

The next data set deals with PANC-1. In words: Antitumor activity against human PANC1 cells assessed as cell proliferation after 24 hrs by MTT assay. Type of data set: functional, cell-based. The settings on record: PANC-1, 24 h. The procedure, abridged: as §1
The subject of the next data set is RPMI-8226. In words: Antitumor activity against human RPMI8226 cells assessed as cell proliferation after 24 hrs by MTT assay. Type of data set: functional, cell-based. The settings on record: RPMI-8226, 24 h. The procedure, abridged: as §1
The next data set deals with U-266. In words: Antitumor activity against human U266 cells assessed as cell proliferation after 24 hrs by MTT assay. Type of data set: functional, cell-based. The settings on record: U-266, 24 h. The method, boiled down: as §1
The subject of the next data set is HEK293. In words: Cytotoxicity against human HEK293 cells assessed as cell proliferation after 24 hrs by MTT assay. The settings on record: HEK293, 24 h. The class given is cell-based. The procedure, abridged: as §1
A further data set concerns PBMC. In words: Cytotoxicity against human PBMC assessed as cell proliferation after 24 hrs by MTT assay. The class given is cell-based. The procedure, abridged:
as §1

For a further data set, the system named is H22. In words: Antitumor activity against mouse H22 tumor-nearing ICR mouse assessed as inhibition of tumor growth at 10 mg/kg, ip for 7 days measured on day 9. The class given is functional. The settings on record: route intraperitoneal. The procedure, abridged: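 ICR mice given H22 ascites cells from serial passage, 0.2 ml of 1×10^7 cells/ml injected subcutaneously into right flank, 10 mice per group. From day 2, 10 mg/kg/day ip in 10% ethanol (10 ml/kg) for 7 days. Cyclophosphamide 10 mg/kg as reference, vehicle-treated tumor model group. Killed day 9, tumors weighed. Inhibition = (model − treated tumor weight)/model weight × 100%.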

In data set [1] the test system is Mus musculus. In words: Toxicity in […] H22 tumor-nearing ICR mouse assessed as white blood cell count at 10 mg/kg, ip for 7 days measured on day 9 relative to control. The class given is organism-based. On the set-up: dose 10 mg/kg, route intraperitoneal. The settings on record: in vivo, 168 h. The method, boiled down:
(§2)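 H22-bearing ICR mice (10 per group, plus a saline-injected normal group) dosed ip at 10 mg/kg/day in 10% ethanol for 7 days from day 2. Vehicle given to controls. On day 9 blood was taken for WBC count, and body weight, thymus and spleen were weighed. Thymus or spleen index = organ weight (mg)/body weight (g).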

Data set [2] deals with Mus musculus. Description: Toxicity in […] H22 tumor-nearing ICR mouse assessed as thymus index at 10 mg/kg, ip for 7 days measured on day 9 relative to control. The settings on record: in vivo, 168 h. Details: dose 10 mg/kg, route intraperitoneal. Type of data set: organism-based. The method, boiled down:
as §2

Data set [3] concerns Mus musculus. In words: Toxicity in […] H22 tumor-nearing ICR mouse assessed as spleen index at 10 mg/kg, ip for 7 days measured on day 9 relative to control. The class given is organism-based. Details: dose 10 mg/kg, route intraperitoneal. The settings on record: in vivo, 168 h. The method, boiled down:
as §2

Data set [4] relates to Mus musculus. Description: Toxicity in […] H22 tumor-nearing ICR mouse assessed as body weight at 10 mg/kg, ip for 7 days measured on day 9 relative to control. The class given is organism-based. The settings on record: in vivo, 168 h. On the set-up: dose 10 mg/kg, route intraperitoneal. The method, boiled down:
as §2

Data set [5] deals with Mus musculus. Description: Toxicity in […] H22 tumor-nearing ICR mouse assessed as decrease in total nucleated bone marrow cells at 10 mg/kg, ip for 7 days measured on day 9. Type of data set: organism-based. Details: dose 10 mg/kg, route intraperitoneal; scale not given: the % may be the effect or the level left. The settings on record: in vivo, 168 h. The procedure, abridged:
(§3)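 H22-bearing ICR mice dosed ip 10 mg/kg/day in 10% ethanol for 7 days from day 2, with vehicle controls. Killed day 9 and femoral marrow flushed. Nucleated cells counted with a Coulter Counter. Granulocytic and erythroid cells per femur counted on May-Grünwald-Giemsa-stained marrow smears.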

The test system of data set [6] is Mus musculus. In words: Toxicity in […] H22 tumor-nearing ICR mouse assessed as decrease in ratio of granulocytic and erythroid cell system at 10 mg/kg, ip for 7 days measured on day 9. The class given is organism-based, Erythrocyte. Details: dose 10 mg/kg, route intraperitoneal; scale not given: the % may be the effect or the level left. The settings on record: in vivo, 168 h. The procedure, abridged: as §3

As to `O=C1C=CC(O)(c2cc(=O)cco2)C=C1`, the IC50 in the data set on MCF7 turned out to be 0.71 µM; in the data set with MDA-MB-231, 0.38 µM; with SK-OV-3, 0.64 µM; in the data set on PC-3, 3.43 µM; in the data set with HepG2, 1.76 µM; in the data set on PANC-1 it was 3.08 µM. In addition, the IC50 worked out at 13.5 µM in the data set with RPMI-8226, 9.44 µM in the data set on U-266, 30 µM in the data set on HEK293 and 49.3 µM with PBMC. In the data set on H22, the inhibition in vivo at 10 mg/kg was determined as 34.1%. Besides, the Activity entry in the data set with Mus musculus [1], with Mus musculus [2], in the data set on Mus musculus [3], in the data set on Mus musculus [4], in the data set with Mus musculus [5] and in the data set on Mus musculus [6] was “Non-toxic” each time.

As to `O=P1(N(CCCl)CCCl)NCCCO1` (stereo not given) [CYCLOPHOSPHAMIDE ANHYDROUS], in the data set on H22, the inhibition in vivo at 10 mg/kg was 41.7%.

In the case of `O=C1C=CC(O)(c2cc(=O)c3c(O)cc(O)cc3o2)C=C1` [PROTOAPIGENONE], the IC50 in the data set on MCF7 was 5.5 µM; with MDA-MB-231, 1.7 µM; in the data set on SK-OV-3 it was 0.71 µM; in the data set with PC-3, 6.13 µM; with HepG2 it was 7.77 µM; with PANC-1, 22.1 µM. For the same molecule, the IC50 in the data set on RPMI-8226 was 3.93 µM; in the data set on U-266, 7.66 µM; with HEK293 it was 6.79 µM; in the data set on PBMC it was 8.11 µM. Besides, the inhibition in vivo at 10 mg/kg in the data set with H22 was under 5%. For the same molecule, the Activity result is “Non-toxic” in the data set on Mus musculus [1]; “Non-toxic” in the data set on Mus musculus [2]; “Non-toxic” in the data set with Mus musculus [3]; “Non-toxic” with Mus musculus [4]; 51.52% with Mus musculus [5]; 36.9% with Mus musculus [6].
